Shown are actives, neighbours in structure and some others; about 3.1% of the full set was active somewhere.
Apaf1 inhib = inhibitors of human Apaf-1 apoptosome, primary screen, biochemical, DEVD-Rh110 fluorescence, uHTS; hit rate 0.71% among 330,000; inhibition, % at 20 µM; Apoptotic protease-activating factor 1 (Homo sapiens), O14727; reconstituted apoptosome caspase-3 activity; active means inhibition of at least 40% at 20 µM
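Material: reconstituted apoptosome with Apaf-1, cytochrome c, caspase-9, procaspase-3, dATP / Buffer or medium: pH 7.5 Hepes buffer with CHAPS, BSA, DTT / Also added: cytochrome c with DEVD-Rh110 / Schedule: compound with Apaf-1, dATP, procaspase-3 30 min, then 50 min reaction, room temperature / Technique: rhodamine 110 fluorescence at Ex 480/Em 540 nm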
PAFAH1B2 FP inh = PAFAH1B2 enzyme inhibitors, primary screen, biochemical, fluorescence polarization, human. hit rate 1.2% among 340,000. Platelet-activating factor acetylhydrolase IB subunit alpha2 (Homo sapiens), P68402. inhibition, % at 3.39 µM. recombinant PAFAH1B2, FP-rhodamine activity probe. AID 492953, 2010;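 active means inhibition above the mean of all tested compounds plus 3 SD, cut at about 24% in these data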
PAFAH2 inh = PAFAH2 enzyme inhibitors, primary screen, biochemical, fluorescence polarization, human. hit rate 0.99% among 340,000. inhibition, % at 3.39 µM. Platelet-activating factor acetylhydrolase 2, cytoplasmic (Homo sapiens), Q99487. recombinant PAFAH2, FP-rhodamine activity probe. AID 492956, 2010;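 active means inhibition above the mean over all tested compounds plus 3 SD, cut at about 30% in these data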;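 further: inhibitors block probe labeling of enzyme so polarization drops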
pPAFAH FP inh = pPAFAH enzyme inhibitors, primary screen, biochemical, fluorescence polarization, human; inhibition, % at 3.39 µM; recombinant pPAFAH, FP-rhodamine probe fluorescence polarization; hit rate 1.5% among 330,000; Platelet-activating factor acetylhydrolase (Homo sapiens), Q13093;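 active means inhibition above the mean inhibition across the screen plus 3 SD, cut at about 25% in these data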;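 further: inhibitors block binding of the rhodamine activity-based probe so polarization drops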
PAFAH1B3 FP inh = PAFAH1B3 enzyme inhibitors, primary screen, biochemical, fluorescence polarization, human. recombinant PAFAH1B3, FP-rhodamine probe. hit rate 0.28% among 340,000. inhibition, % at 3.39 µM;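 active means inhibition above the screen-wide average of all tested compounds plus 3 SD, cut at about 25% in these data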
Numbers stand for hits.

Results for O=C(COC(=O)CCC1CCCC1)Nc1ccccc1Br ?
Apaf1 inhib: inactive; PAFAH1B2 FP inh: inactive; PAFAH2 inh: inactive; pPAFAH FP inh: 34; PAFAH1B3 FP inh: inactive

How did COc1cc(NC(=O)Nc2ccc(Cl)c(Cl)c2)c(C(=O)O)cc1OC do in these assays?
Apaf1 inhib: inactive; PAFAH1B2 FP inh: 24.7; PAFAH2 inh: inactive; pPAFAH FP inh: 30.0; PAFAH1B3 FP inh: inactive

Results for C=CC[n+]1c(-c2ccc(Cl)cc2Cl)csc1Nc1ccc(NC(C)=O)cc1 ?
Apaf1 inhib: inactive; PAFAH1B2 FP inh: inactive; PAFAH2 inh: 33; pPAFAH FP inh: 25; PAFAH1B3 FP inh: inactive

Results for C/C(=N\NC(=O)c1c[nH]c2ccccc12)c1ccccn1 ?
Apaf1 inhib: inactive; PAFAH1B2 FP inh: inactive; PAFAH2 inh: inactive; pPAFAH FP inh: inactive; PAFAH1B3 FP inh: inactive

Results for CN(CC(=O)NC(=O)NC1CCCCC1)CC(=O)Nc1ccc(Cl)cc1 ?
Apaf1 inhib: inactive; PAFAH1B2 FP inh: 24; PAFAH2 inh: inactive; pPAFAH FP inh: inactive; PAFAH1B3 FP inh: inactive

What do the screens show for `CC(C)(C)c1ccc(S(=O)(=O)N(CCCN2CCOCC2)Cc2cccs2)cc1`?
Apaf1 inhib: inactive; PAFAH1B2 FP inh: inactive; PAFAH2 inh: 30; pPAFAH FP inh: 32; PAFAH1B3 FP inh: inactive

What do the screens show for `COCC(C)NC(=O)NC1(C(F)(F)F)Oc2ccc(Cl)cc2O1` (configuration not stated)?
Apaf1 inhib: inactive; PAFAH1B2 FP inh: 25; PAFAH2 inh: inactive; pPAFAH FP inh: inactive; PAFAH1B3 FP inh: inactive

How did CC(C)(C)c1ccc(OCCCC(=O)NNC(=O)c2ccccc2O)cc1 do in these assays?
Apaf1 inhib: inactive; PAFAH1B2 FP inh: 26.8; PAFAH2 inh: inactive; pPAFAH FP inh: 27.9; PAFAH1B3 FP inh: inactive

What do the screens show for `COc1ccc(CN2CCN(Cc3ccccc3F)CC2)cc1OC`?
Apaf1 inhib: inactive; PAFAH1B2 FP inh: inactive; PAFAH2 inh: inactive; pPAFAH FP inh: inactive; PAFAH1B3 FP inh: inactive

Results for COc1cccc(NC(=O)COC(=O)CCC2CCCC2)c1 ?
Apaf1 inhib: inactive; PAFAH1B2 FP inh: inactive; PAFAH2 inh: inactive; pPAFAH FP inh: 28; PAFAH1B3 FP inh: inactive

What do the screens show for `O=C(c1cc(S(=O)(=O)N2CCOCC2)ccc1F)N(CCc1ccccc1)Cc1ccccc1`?
Apaf1 inhib: inactive; PAFAH1B2 FP inh: inactive; PAFAH2 inh: inactive; pPAFAH FP inh: inactive; PAFAH1B3 FP inh: inactive

Results for Cc1ccc(CNC(=O)Nc2ccc(Cl)cc2)cc1 ?
Apaf1 inhib: inactive; PAFAH1B2 FP inh: 64.6; PAFAH2 inh: inactive; pPAFAH FP inh: inactive; PAFAH1B3 FP inh: inactive

What do the screens show for `O=C(COC(=O)c1ccc[nH]c1=O)NCCc1ccc(Cl)cc1Cl`?
Apaf1 inhib: inactive; PAFAH1B2 FP inh: inactive; PAFAH2 inh: inactive; pPAFAH FP inh: inactive; PAFAH1B3 FP inh: inactive

What do the screens show for `Cc1ccc(S(=O)(=O)N2CCN(C(=O)COC(=O)CCCOc3ccccc3)CC2)c(C)c1`?
Apaf1 inhib: inactive; PAFAH1B2 FP inh: inactive; PAFAH2 inh: inactive; pPAFAH FP inh: inactive; PAFAH1B3 FP inh: inactive

How did Cc1cc(C)cc(N(CC(=O)NCCSCc2ccccc2)S(C)(=O)=O)c1 do in these assays?
Apaf1 inhib: inactive; PAFAH1B2 FP inh: inactive; PAFAH2 inh: inactive; pPAFAH FP inh: 31; PAFAH1B3 FP inh: inactive

Results for COc1c(O)c(O)c2oc(-c3ccccc3)cc(=O)c2c1OC ?
Apaf1 inhib: inactive; PAFAH1B2 FP inh: inactive; PAFAH2 inh: inactive; pPAFAH FP inh: inactive; PAFAH1B3 FP inh: inactive

How did CCCc1nc2c(=O)n(C)c(=O)nc-2n(C)n1 do in these assays?
PAFAH1B2 FP inh: 36; PAFAH2 inh: 60; PAFAH1B3 FP inh: 78

What do the screens show for `O=C1CS/C(=N\C(=O)N2c3ccccc3Sc3ccccc32)N1`?
Apaf1 inhib: inactive; PAFAH1B2 FP inh: 25; PAFAH2 inh: inactive; pPAFAH FP inh: 26; PAFAH1B3 FP inh: inactive

What do the screens show for `COc1cc(/C=C(\C#N)c2nc3c(s2)CCCC3)ccc1O`?
Apaf1 inhib: inactive; pPAFAH FP inh: 35

What do the screens show for `CC(C(=O)O)N1C(=O)C2C3CC(C2C1=O)C1C(c2ccccc2)c2sc(=O)[nH]c2SC31` (configuration not stated)?
Apaf1 inhib: inactive; PAFAH1B2 FP inh: 55; PAFAH2 inh: inactive; pPAFAH FP inh: inactive; PAFAH1B3 FP inh: inactive

How did Cc1cc(NS(=O)(=O)c2ccc(Nc3nc(-c4sc(NC(=O)c5ccccc5)nc4C)cs3)cc2)no1 do in these assays?
Apaf1 inhib: inactive; pPAFAH FP inh: 68.9

How did CCNC(=O)C(=O)NCCc1ccc(Cl)cc1 do in these assays?
Apaf1 inhib: inactive; PAFAH1B2 FP inh: 25.2; PAFAH2 inh: inactive; pPAFAH FP inh: inactive; PAFAH1B3 FP inh: inactive

Results for O=C(OCc1cn(-c2ccc(Cl)c(Cl)c2)nn1)c1ccccc1 ?
Apaf1 inhib: inactive; PAFAH1B2 FP inh: inactive; PAFAH2 inh: 78; pPAFAH FP inh: inactive; PAFAH1B3 FP inh: inactive

Results for COc1ccc(C(C(=O)NC(C)(C)C)N(C(=O)Cn2nnc3ccccc32)c2cccc(C(C)=O)c2)cc1O (configuration not stated) ?
Apaf1 inhib: inactive; PAFAH1B2 FP inh: inactive; PAFAH2 inh: inactive; pPAFAH FP inh: inactive; PAFAH1B3 FP inh: inactive

How did O=C(O)CN1C(=O)C2C3CC(C2C1=O)C1C(c2ccc(Cl)cc2)c2sc(=O)[nH]c2SC31 (configuration not stated) do in these assays?
Apaf1 inhib: inactive; PAFAH1B2 FP inh: 47; PAFAH2 inh: inactive; pPAFAH FP inh: inactive; PAFAH1B3 FP inh: inactive

What do the screens show for `O=C1C=C(O)c2c(O)cccc2C1=O`?
Apaf1 inhib: inactive; pPAFAH FP inh: 27

Results for O=C(COC(=O)CCOc1ccccc1)Nc1ccc(Cl)cn1 ?
Apaf1 inhib: inactive; PAFAH1B2 FP inh: inactive; PAFAH2 inh: inactive; pPAFAH FP inh: inactive; PAFAH1B3 FP inh: inactive

What do the screens show for `O=[N+]([O-])c1ccc(C=Nc2ccc(Cl)c([N+](=O)[O-])c2)s1`?
Apaf1 inhib: inactive; PAFAH1B2 FP inh: inactive; PAFAH2 inh: 60; PAFAH1B3 FP inh: inactive

How did O=C(Cc1ccccc1F)Nc1ccc(SC(F)F)cc1 do in these assays?
Apaf1 inhib: inactive; PAFAH1B2 FP inh: inactive; PAFAH2 inh: inactive; pPAFAH FP inh: inactive; PAFAH1B3 FP inh: inactive

What do the screens show for `CSCC(=O)NC1CCCc2c1cnn2-c1ccc(C)c(C)c1` (configuration not stated)?
Apaf1 inhib: inactive; PAFAH1B2 FP inh: inactive; PAFAH2 inh: inactive; pPAFAH FP inh: inactive; PAFAH1B3 FP inh: inactive

What do the screens show for `O=C(O)c1ccccc1NS(=O)(=O)c1ccc(N/N=C/c2ccc(O)c(O)c2)c([N+](=O)[O-])c1`?
PAFAH1B2 FP inh: 59; PAFAH2 inh: 72; PAFAH1B3 FP inh: 58

Results for COc1ccc([N+](=O)[O-])cc1NC(=O)C(C)OC(=O)CC1CCCC1 (configuration not stated) ?
Apaf1 inhib: inactive; PAFAH1B2 FP inh: inactive; PAFAH2 inh: inactive; pPAFAH FP inh: inactive; PAFAH1B3 FP inh: inactive

Compound activity deposited in PubChem by several laboratories.
